The subject of one assay is KB. Description: Cytotoxicity against human KB cells after 4 hrs by MTT assay. Format: functional. Conditions: read-out: ED50 (the source's name). Summed up: (§1)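 KB and HeLa cells from ATCC; growth inhibition read by MTT colorimetric method; ED50 in μg/mL.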
The subject of another assay is HeLa. Description: Cytotoxicity against human HeLa cells after 4 hrs by MTT assay. Format: functional. As to conditions: read-out: ED50 (the source's name). The method, boiled down:
as §1
In general terms: Formazan colour is commonly taken as a measure of viable cells.

Converted amounts (≈) assume the structure as drawn. Where only a bound is given, the exact number is not on record here.

With `COC(=O)C1=C[C@@]2(C)CC[C@@H]3[C@@H](C)C[C@H](OC(C)=O)[C@@]32[C@@H]1C`, the EC50 with KB and with HeLa was greater than 10 mg/L throughout.

As to `CC(=O)O[C@H]1C[C@H](C)[C@H]2CC[C@]3(C)C=C(C(=O)O)[C@@H](C)[C@]123`, the EC50 in the assay on KB and with HeLa was greater than 10 mg/L throughout.

In the case of `C[C@@H]1C(C(=O)O)=C[C@@]2(C)CC[C@@H]3[C@@H](C)C[C@H](O)[C@@]132`, the EC50 in the assay on KB and with HeLa was greater than 10 mg/L in each case.

With `C[C@@H]1CC(=O)[C@@]23[C@@H](C)C(C(=O)O)=C[C@]2(C)CC[C@@H]13` [SUBERGORGIC ACID], the EC50 with KB and in the assay on HeLa was greater than 10 mg/L throughout.

Turning to `C[C@@H]1C(CO)=C[C@@]2(C)CC[C@@H]3[C@@H](C)CC[C@@]132` [SUBERGORGIOL], the EC50 with KB and in the assay with HeLa was greater than 10 mg/L in each case.

For `COC(=O)C1=C[C@@]2(C)CC[C@@H]3[C@@H](C)CC(=O)[C@@]32[C@@H]1C` [SUBERGORGIC ACID METHYL ESTER], the EC50 with KB was 4.3 mg/L (≈ 16.4 µM).

The record behind these values is ChEMBL document CHEMBL1150117, “Two new subergane-based sesquiterpenes from a Taiwanese Gorgonian coral Subergorgia suberosa” (2002).
